Most compounds without a hit are left out; they make up all but 9.6% or so of the library.
Lmaj promast = Leishmania major promastigote growth inhibition | Leishmania major promastigotes, resazurin fluorescence viability | hit rate 9% among 200,000 | inhibition, % at 10 µM | AID 1063; in the data active means inhibition above about 50%;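 further: promastigotes grown with compound for 44 hours at 28 °C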
TNAP inh hiacc = blocks human TNAP under high phosphate acceptor concentration | P05186 | purified TNAP, CDP-star luminescence, 1 M DEA | inhibition, % at 20 µM | hit rate 0.03% among 200,000 | AID 1135;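 active means over 50% inhibition of tissue-nonspecific alkaline phosphatase at 20 µM in the single-dose screen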;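 further: plate controls were DMSO wells for no effect and EDTA-quenched wells as full inhibition for full effect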
Target sequence (P05186 whole entry, looked up): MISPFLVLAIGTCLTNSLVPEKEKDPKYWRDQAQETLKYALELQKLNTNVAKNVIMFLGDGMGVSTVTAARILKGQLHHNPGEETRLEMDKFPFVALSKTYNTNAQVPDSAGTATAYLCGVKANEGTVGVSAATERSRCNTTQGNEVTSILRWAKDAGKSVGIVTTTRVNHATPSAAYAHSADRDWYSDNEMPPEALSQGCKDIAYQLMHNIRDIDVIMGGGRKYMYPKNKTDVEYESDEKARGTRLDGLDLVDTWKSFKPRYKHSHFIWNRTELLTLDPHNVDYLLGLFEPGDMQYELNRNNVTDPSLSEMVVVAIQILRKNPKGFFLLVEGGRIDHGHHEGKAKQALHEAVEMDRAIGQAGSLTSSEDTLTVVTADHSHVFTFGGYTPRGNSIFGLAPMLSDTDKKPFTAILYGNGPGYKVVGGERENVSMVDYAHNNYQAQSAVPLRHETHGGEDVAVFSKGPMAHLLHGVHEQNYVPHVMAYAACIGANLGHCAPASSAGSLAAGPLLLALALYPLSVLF
TNAP inh no acc = TNAP (human) inhibition, acceptor-free conditions | inhibition, % at 20 µM | hit rate 0.26% among 200,000 | purified TNAP, CDP-star luminescence, 30 min | P05186;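 active means tissue-nonspecific alkaline phosphatase inhibition above about 50% at 20 µM in the single-dose screen, limit read from the data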;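 further: 0% = DMSO negative control and 100% = EDTA positive control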
TNAP act hi DEA = increases human TNAP activity under high phosphate acceptor concentration | 200,000 tested, under 10 active | purified TNAP, CDP-star luminescence, 1 M DEA, 30 min; stronger effect = higher value; 0 = EDTA background, 1 = DMSO-only activity | P05186 | AID 1136 | activation factor at 20 µM;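 active means activation factor at least 2 at 20 µM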
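Control set: EDTA negative control, DMSO positive control / Assay system: human TNAP / Quantity: TNAP 1/800 final / Evaluation: TNAP activation factor scaled between EDTA and DMSO control wells / Measured by: luminescent substrate turnover signal / Compound dosing: one dose, 20 µM / Times: 30 min enzyme reaction at room temperature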
bCat KO growth = beta-catenin-lacking colon tumor cell growth suppression. HCT116 beta-catenin knockout viability, CellTiter-Glo, 60 h; stronger effect = lower value. viability, % at 10 µM. hit rate 1.5% among 140,000. AID 818;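 active means viability at or under a set limit, the compound median less 4 SD, cut at about 6% in these data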;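 further: 0% = Hyamine 1622 control at 20 µM and 100% = untreated cell control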
HCT116 PTEN-null = growth suppressors of cells with PTEN tumor suppressor deletion; HCT116 PTEN-null viability, CellTiter-Glo, 60 h; stronger effect = lower value; hit rate 1.2% among 140,000; viability, % at 10 µM;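 active means viability at or below a set limit, 4 SD under the median of all tested compounds, cut at about 3.7% in these data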;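 further: PTEN knockout HCT116 line with beta catenin targeted HCT116 as companion control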
The depositor's hits bear a star.

`O=C(Nc1cccc(S(=O)(=O)N2CCCCC2)c1)Nc1ccc(Cl)cc1Cl` gave Lmaj promast 59.9*, TNAP inh hiacc -11.6, TNAP inh no acc -83.4, TNAP act hi DEA 1.1, bCat KO growth 1.5* and HCT116 PTEN-null 1.4*.
`NC(=O)c1ccc(NC(=O)COC(=O)c2ccccc2Nc2ccccc2)cc1` gave Lmaj promast 2.3, TNAP inh hiacc -4.2, TNAP inh no acc -2.3 and TNAP act hi DEA 1.
CCOC(=O)c1sc(NC(=O)C(OC(C)=O)c2ccccc2)nc1C (centres undefined) was read as Lmaj promast 44.2, TNAP inh hiacc -3.2, TNAP inh no acc -6.6, TNAP act hi DEA 1, bCat KO growth 89.0 and HCT116 PTEN-null 88.9.
Screening CCCCOc1ccc(-c2nc(SCC(N)=O)n[nH]2)cc1 returned Lmaj promast 4.0, TNAP inh hiacc -3.1, TNAP inh no acc 16.1, TNAP act hi DEA 1, bCat KO growth 98.8 and HCT116 PTEN-null 98.4.
Screening O=C(c1ccc(CSc2ccc(Cl)cc2)cc1)N1CCCC1 returned Lmaj promast 8.2, TNAP inh hiacc -7.8, TNAP inh no acc -5.1 and TNAP act hi DEA 1.1.
Screening C#CC(CC)(CC)NC(=O)NC1CCCCC1 returned Lmaj promast 4.9, TNAP inh hiacc -0.9, TNAP inh no acc -5.3 and TNAP act hi DEA 1.
Screening COc1ccccc1NC(=O)c1ccc(NC(=O)CN2C(=O)CN(C)C2=O)cc1 returned Lmaj promast 2.5, TNAP inh hiacc -6.3, TNAP inh no acc -2.5 and TNAP act hi DEA 1.1.
CCOc1ccc(Cl)cc1S(=O)(=O)n1cnc2cc(C)c(C)cc21 was read as Lmaj promast 11.5, TNAP inh hiacc -1.9, TNAP inh no acc -11.2, TNAP act hi DEA 1, bCat KO growth 77.4 and HCT116 PTEN-null 79.7.
For O=[N+]([O-])c1ccc(NC(=S)N2CCc3ccccc3C2)cc1 the results were Lmaj promast 7.2, TNAP inh hiacc 3.8, TNAP inh no acc -14.3, TNAP act hi DEA 1, bCat KO growth 78.7 and HCT116 PTEN-null 78.8.
COc1ccc(NC(=O)C(C)Sc2nnc3c4c(nc(-c5ccc(OC)cc5)n23)CC(C)(C)OC4)cc1 (centres undefined) was read as Lmaj promast 7.3, TNAP inh hiacc -5.8, TNAP inh no acc -4.1, TNAP act hi DEA 1.1, bCat KO growth 62.9 and HCT116 PTEN-null 23.1.
`NC(N)=N/N=C/c1ccc(OCc2ccc(Cl)cc2)cc1` gave Lmaj promast 100.6*, TNAP inh hiacc 4.8, TNAP inh no acc 2.3, TNAP act hi DEA 1, bCat KO growth 1.5* and HCT116 PTEN-null 1.5*.
Screening O=C(NNC(=O)c1cccc([N+](=O)[O-])c1)c1ccncc1 returned Lmaj promast -2.9, TNAP inh hiacc -4.9, TNAP inh no acc -10.6 and TNAP act hi DEA 1.
For C=CCOC(=O)C1=C(C)NC(=S)NC1/C=C/c1ccccc1 (centres undefined) the results were Lmaj promast 89.2*, TNAP inh hiacc -1.7, TNAP inh no acc -1.1, TNAP act hi DEA 1, bCat KO growth 56.3 and HCT116 PTEN-null 69.7.
Screening CCOC(=O)c1sc(NC(=O)C(CC)Sc2nnc3c4ccccc4n(C(C)C)c3n2)nc1C (centres undefined) returned Lmaj promast 72.1*, TNAP inh hiacc -2.1, TNAP inh no acc -8.8, TNAP act hi DEA 1, bCat KO growth 69.7 and HCT116 PTEN-null 74.8.
CN(C)/C=C/C(=O)/C=C/c1ccc(Cl)cc1Cl was read as Lmaj promast 7.1, TNAP inh hiacc 1.2, TNAP inh no acc -9.3 and TNAP act hi DEA 1.
CC(C)C[C@H](NC(=O)OC(C)(C)C)c1n[nH]c(=S)n1N was read as Lmaj promast 7.4, TNAP inh hiacc 2.8, TNAP inh no acc -8.5, TNAP act hi DEA 1, bCat KO growth 95.9 and HCT116 PTEN-null 106.7.
Screening O=C(NC(NC(=S)Nc1c(Cl)cc(Cl)cc1Cl)C(Cl)(Cl)Cl)OCc1ccccc1 (centres undefined) returned Lmaj promast 33.1, TNAP inh hiacc 1.5, TNAP inh no acc -8.9, TNAP act hi DEA 1, bCat KO growth 5.9* and HCT116 PTEN-null 5.1.
CC(OC(=O)c1ccc2c(=O)n3c(nc2c1)CCCCC3)C(=O)Nc1ccc(F)cc1Cl (centres undefined) was read as Lmaj promast 55.5*, TNAP inh hiacc 0.6, TNAP inh no acc -4.6, TNAP act hi DEA 1, bCat KO growth 81.7 and HCT116 PTEN-null 88.2.
For Cc1cnc(C(=O)Nc2cccc(S(=O)(=O)N(C)C)c2)cn1 the results were Lmaj promast -6.5, TNAP inh hiacc 2.9, TNAP inh no acc 3.3, TNAP act hi DEA 1, bCat KO growth 92.9 and HCT116 PTEN-null 103.3.
Screening C=CCc1cc(Cl)ccc1OCCOCCNC(C)(C)C returned Lmaj promast 99.4*, TNAP inh hiacc -3.6, TNAP inh no acc -4.2 and TNAP act hi DEA 1.
COc1cc(/C=C2/NC(=O)N(Cc3ccccc3F)C2=O)ccc1Oc1ccc([N+](=O)[O-])cn1 was read as Lmaj promast 80.1*, TNAP inh hiacc -3.2, TNAP inh no acc -10.8, TNAP act hi DEA 1, bCat KO growth 93.9 and HCT116 PTEN-null 106.5.
For COc1ccc(-c2cc(C(F)(F)F)nc(S(C)(=O)=O)n2)cc1 the results were Lmaj promast 100.4*, TNAP inh hiacc -6.0, TNAP inh no acc -17.2, TNAP act hi DEA 1.1, bCat KO growth 97.5 and HCT116 PTEN-null 97.7.
Screening CC(C)Oc1ccc(C(=O)Nc2ccc(Cl)c(S(=O)(=O)Nc3ccc(Cl)cc3)c2)cc1 returned Lmaj promast 21.8, TNAP inh hiacc -5.1, TNAP inh no acc -8.2, TNAP act hi DEA 1.1, bCat KO growth 3.1* and HCT116 PTEN-null 3.1*.
`CN(C)C=Nc1ncc2c3ccccc3n(CCN(C)C)c2c1C#N` gave Lmaj promast 98.0*, TNAP inh hiacc -4.8, TNAP inh no acc -3.3, TNAP act hi DEA 1, bCat KO growth 23.6 and HCT116 PTEN-null 19.8.
Screening Cc1ccc(-n2nc3c(c2NC(=O)/C=C\c2ccc4c(c2)OCO4)CSC3)cc1 returned Lmaj promast 92.6*, TNAP inh hiacc -5.7, TNAP inh no acc 1.2, TNAP act hi DEA 1.1, bCat KO growth 81.5 and HCT116 PTEN-null 70.8.
`Cc1ccc(/C=C/C(=O)Nc2sc(C)c(C)c2C(=O)OC(C)C)o1` gave Lmaj promast 50.8*, TNAP inh hiacc 0.5, TNAP inh no acc -11.1, TNAP act hi DEA 1, bCat KO growth 91.6 and HCT116 PTEN-null 90.7.
CC(=O)c1cccc(CN2CCN(C3CCCC3)C(CCO)C2)c1 (centres undefined) was read as Lmaj promast 44.9, TNAP inh hiacc -0.8, TNAP inh no acc -5.3 and TNAP act hi DEA 1.
For COc1ccc(S(=O)(=O)Nc2ccccc2OC)cc1C the results were Lmaj promast 2.2, TNAP inh hiacc -7.0, TNAP inh no acc -10.4, TNAP act hi DEA 1.1, bCat KO growth 97.5 and HCT116 PTEN-null 98.5.
Screening COC(=O)C1C(=O)C2=C(CC1C)NC(C)=C(C(=O)OC(C)C)C2c1ccc(OC)c(O)c1 (centres undefined) returned Lmaj promast 20.4, TNAP inh hiacc 1.1, TNAP inh no acc -8.7, TNAP act hi DEA 1, bCat KO growth 91.5 and HCT116 PTEN-null 81.4.
Screening CCOC(=O)Cn1c(=O)oc2cc(S(=O)(=O)Nc3cc(OCC)ccc3OCC)ccc21 returned Lmaj promast 71.4*, TNAP inh hiacc -2.1, TNAP inh no acc -9.1, TNAP act hi DEA 1, bCat KO growth 75.7 and HCT116 PTEN-null 75.0.
Screening COc1ccc(C(c2nnnn2C2CCCC2)N2CCC(C)CC2)c(OC)c1 (centres undefined) returned Lmaj promast 99.3*, TNAP inh hiacc 0.6, TNAP inh no acc -4.2, TNAP act hi DEA 1, bCat KO growth 64.2 and HCT116 PTEN-null 64.2.

Source: PubChem BioAssay
